Measured values from different studies.
Compare with care: the assays were run in different laboratories.
CA2: Carbonic anhydrase 2 (CA2, Homo sapiens, UniProt P00918)
CA1: Carbonic anhydrase 1 (CA1, Homo sapiens, UniProt P00915)
ADRA2A: Alpha-2A adrenergic receptor (ADRA2A, Homo sapiens, UniProt P08913)

CC1(C)CCN(CC(=O)Nc2nnc(S(N)(=O)=O)s2)CC1
Ki (CA2; enzyme activity; inhibitor; stopped-flow): 31.1 nM

C[C@H]1c2cccc(O)c2C(=O)C2=C(O)[C@]3(O)C(=O)C(C(N)=O)=C(O)[C@@H](N(C)C)[C@@H]3[C@@H](O)[C@@H]21
Ki (CA1; enzyme activity; inhibitor): 8510 nM

Cc1cc(Oc2ncccc2CN2CCN(c3ccccc3C#N)CC2)ccc1-c1c(C)c(=O)[nH]c(=O)n1C
Ki (ADRA2A; ligand displacement; radioligand): 128 nM

O=c1[nH]c(=O)n([C@H]2C[C@H](O)[C@@H](CO)O2)cc1/C=C/Br
Ki (CA1; enzyme activity; inhibitor): 8390 nM

OC1CCN(c2ccc(/C=N/NC(=S)Nc3cccc(Cl)c3Cl)cc2)CC1
Ki (CA2; enzyme activity; inhibitor): 271 nM

Cc1ccc(-n2cc(COC(=O)c3ccc(=O)oc3)nn2)cc1
Ki (CA1; enzyme activity; inhibitor; stopped-flow): > 100000 nM

CCN1/C(=C/C(C)=O)Sc2ccc(F)cc21
Ki (ADRA2A; ligand displacement; radioligand): 50300 nM

NS(=O)(=O)c1nnc(NC(=O)C2CCC3(CCCCC3)C2)s1 (stereo not drawn)
Ki (CA2; enzyme activity; inhibitor; stopped-flow): 40.1 nM

Cc1cc(Oc2ncccc2CN2CCN(c3ccc(Br)cc3)CC2)ccc1-c1c(C)c(=O)[nH]c(=O)n1C
Ki (ADRA2A; ligand displacement; radioligand): 841 nM

O=C(Oc1ccc(-c2ccccc2)cc1)c1ccc(=O)oc1
Ki (CA1; enzyme activity; inhibitor; stopped-flow): > 100000 nM

NS(=O)(=O)c1nnc(NC(=O)CN2CCC(F)CC2)s1
Ki (CA1; enzyme activity; inhibitor; stopped-flow): 68.2 nM

Cc1cc(Oc2ncccc2CN2CCN(c3c(C)cccc3C)CC2)ccc1-c1c(C)c(=O)[nH]c(=O)n1C
Ki (ADRA2A; ligand displacement; radioligand): 731 nM

CC[C@H]1OC(=O)[C@H](C)[C@@H](O[C@H]2C[C@@](C)(OC)[C@@H](O)[C@H](C)O2)[C@H](C)[C@@H](O[C@@H]2O[C@H](C)C[C@H](N(C)C)[C@H]2O)[C@](C)(O)C[C@@H](C)CN(C)[C@H](C)[C@@H](O)[C@]1(C)O
Ki (CA2; enzyme activity; inhibitor; absorbance): 8170 nM

O=C(NCc1cn(-c2ccccc2)nn1)c1ccc(=O)oc1
Ki (CA1; enzyme activity; inhibitor; stopped-flow): > 100000 nM

Cc1cc(Oc2ncccc2CN2CCN(c3ccccc3[N+](=O)[O-])CC2)ccc1-c1c(C)c(=O)[nH]c(=O)n1C
Ki (ADRA2A; ligand displacement; radioligand): 146 nM

CC1=C(/C=C/C(C)=C/C=C/C(C)=C\C(=O)O)C(C)(C)CCC1
Ki (CA2; enzyme activity; inhibitor; absorbance): 6900 nM

Cc1cc(Oc2ncccc2CN2CCN(c3cccc(Cl)c3)CC2)ccc1-c1c(C)c(=O)[nH]c(=O)n1C
Ki (ADRA2A; ligand displacement; radioligand): 161 nM

Nc1nc2c(ncn2COCCO)c(=O)[nH]1
Ki (CA2; enzyme activity; inhibitor; absorbance): 8680 nM
